Assay results of several laboratories.
Lines come from different studies, so protocols differ. Values after ≈ are worked out from the molar mass of the structure shown.

Cc1nn(-c2nc3ccc(Cl)cc3s2)c2c1C(=O)c1ccccc1-2 — inhibition zone (Staphylococcus aureus; microbial growth, well diffusion; NCIM5021; 1000 µg/mL): 11 mm
O=C1NC(=S)N/C1=C\c1ccc(-c2ccc(N(c3ccccc3)c3ccccc3)cc2)c2ccccc12 — MBC (Micrococcus luteus; microbial killing, broth dilution; ATCC10240): > 1000 µg/mL
Cc1nn(-c2nc3ccc(Br)cc3s2)c2c1C(=O)c1ccccc1-2 — inhibition zone (Staphylococcus aureus; microbial growth, well diffusion; NCIM5021; 500 µg/mL): 12 mm
O=C(O)CN1C(=O)/C(=C/c2ccc(-c3ccc(N(c4ccccc4)c4ccccc4)cc3)c3ccccc23)NC1=S — MBC (Micrococcus luteus; microbial killing, broth dilution; ATCC10240): > 1000 µg/mL
N#Cc1c(O)c2c(-c3ccc(-c4ccccc4O)cc3)csc2[nH]c1=O — MIC (Staphylococcus aureus; microbial growth; NCTC8325): > 30 µM
O=C1NC(=S)N/C1=C\c1ccc(-c2ccc(N(c3ccccc3)c3ccccc3)cc2)cc1 — MBC (Micrococcus luteus; microbial killing, broth dilution; ATCC10240): > 1000 µg/mL
COc1cc2c(N3CCN(C(=O)Nc4ccc(OC(C)C)cc4)CC3)ncnc2cc1OCCCN1CCCCC1 — MIC (Staphylococcus aureus; microbial growth; NCTC8325): > 30 µM
O=C(Nc1ccccc1-c1ccc(F)c(F)c1)c1nccnc1C(F)(F)F — EC50 (Alternaria solani; microbial growth): 0.15 µg/mL (≈ 0.395 µM)
CNC(=O)c1cc(COc2nnc(Nc3ccc(Cl)cc3)c3ccoc23)ccn1 — MIC (Staphylococcus aureus; microbial growth; NCTC8325): > 30 µM
Cc1nn(-c2nc3ccccc3s2)c2c1C(=O)c1ccccc1-2 — inhibition zone (Staphylococcus aureus; microbial growth, well diffusion; NCIM5021; 500 µg/mL): 11 mm
